Measurements from ChEMBL document CHEMBL1155365, “2-Amino-9-aryl-3-cyano-4-methyl-7-oxo-6,7,8,9-tetrahydropyrido[2',3':4,5]thieno[2,3-b]pyridine derivatives as selective progesterone receptor agonists” (Bioorg Med Chem Lett, 2009).

How the values were obtained:
Progesterone receptor [1] = molecular target: T1, Progesterone receptor (Homo sapiens, UniProt P06401); experiment: Agonist activity at progesterone receptor B expressed in CV-1 cells by MMTV luciferase reporter gene assay; type: functional, cell-based
T1 sequence (P06401 whole entry): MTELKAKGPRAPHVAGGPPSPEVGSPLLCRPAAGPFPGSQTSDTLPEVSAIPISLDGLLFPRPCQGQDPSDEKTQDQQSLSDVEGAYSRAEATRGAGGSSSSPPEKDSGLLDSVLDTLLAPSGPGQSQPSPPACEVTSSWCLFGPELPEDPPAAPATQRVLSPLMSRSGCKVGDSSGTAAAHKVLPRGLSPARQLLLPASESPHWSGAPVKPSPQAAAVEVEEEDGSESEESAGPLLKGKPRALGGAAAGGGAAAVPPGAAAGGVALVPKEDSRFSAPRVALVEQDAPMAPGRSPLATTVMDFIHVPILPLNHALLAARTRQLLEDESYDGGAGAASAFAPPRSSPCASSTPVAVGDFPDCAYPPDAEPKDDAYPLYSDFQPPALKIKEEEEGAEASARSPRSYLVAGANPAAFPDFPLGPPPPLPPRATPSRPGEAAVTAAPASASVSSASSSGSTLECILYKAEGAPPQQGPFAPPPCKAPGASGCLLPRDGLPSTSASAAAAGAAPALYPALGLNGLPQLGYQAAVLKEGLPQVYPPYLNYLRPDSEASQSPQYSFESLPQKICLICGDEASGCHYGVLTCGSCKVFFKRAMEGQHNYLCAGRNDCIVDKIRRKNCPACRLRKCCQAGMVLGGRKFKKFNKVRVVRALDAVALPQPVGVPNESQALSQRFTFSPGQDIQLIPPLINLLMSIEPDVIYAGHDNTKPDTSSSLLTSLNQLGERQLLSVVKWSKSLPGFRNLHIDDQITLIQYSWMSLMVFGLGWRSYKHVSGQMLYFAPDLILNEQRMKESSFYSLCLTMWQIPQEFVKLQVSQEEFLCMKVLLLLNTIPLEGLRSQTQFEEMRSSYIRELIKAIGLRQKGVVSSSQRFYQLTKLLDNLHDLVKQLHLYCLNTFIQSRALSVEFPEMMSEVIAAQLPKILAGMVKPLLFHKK

[2] = molecular target: T2, Progesterone receptor (Homo sapiens) (UniProt P06401); experiment: Agonist activity at progesterone receptor in human T47D cell after 24 hrs by alkaline phosphatase assay relative to progesterone
T2 sequence (whole entry): T1 sequence (P06401 whole entry)

Progesterone receptor [3] = molecular target: T1, Progesterone receptor; experiment: Displacement of fluormone PL RED from progesterone receptor after 2 hrs
Summary of the method: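 Fluorescence polarization competition: 40 nM PR ligand-binding domain, 2 nM Fluormone PL Red, 1 mM DTT in PR Red buffer with 2 mM CHAPS, added to compound; brief spin, light-protected, ~2 h at room temperature; read at 530 nm excitation/580 nm emission. Values are means of ≥2 determinations.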

Androgen receptor [4] = molecular target: T3, Androgen receptor (Homo sapiens, UniProt P10275); experiment: Agonist activity at androgen receptor expressed in CV-1 cells by MMTV luciferase reporter assay; type: functional, cell-based
T3 sequence (P10275 whole entry): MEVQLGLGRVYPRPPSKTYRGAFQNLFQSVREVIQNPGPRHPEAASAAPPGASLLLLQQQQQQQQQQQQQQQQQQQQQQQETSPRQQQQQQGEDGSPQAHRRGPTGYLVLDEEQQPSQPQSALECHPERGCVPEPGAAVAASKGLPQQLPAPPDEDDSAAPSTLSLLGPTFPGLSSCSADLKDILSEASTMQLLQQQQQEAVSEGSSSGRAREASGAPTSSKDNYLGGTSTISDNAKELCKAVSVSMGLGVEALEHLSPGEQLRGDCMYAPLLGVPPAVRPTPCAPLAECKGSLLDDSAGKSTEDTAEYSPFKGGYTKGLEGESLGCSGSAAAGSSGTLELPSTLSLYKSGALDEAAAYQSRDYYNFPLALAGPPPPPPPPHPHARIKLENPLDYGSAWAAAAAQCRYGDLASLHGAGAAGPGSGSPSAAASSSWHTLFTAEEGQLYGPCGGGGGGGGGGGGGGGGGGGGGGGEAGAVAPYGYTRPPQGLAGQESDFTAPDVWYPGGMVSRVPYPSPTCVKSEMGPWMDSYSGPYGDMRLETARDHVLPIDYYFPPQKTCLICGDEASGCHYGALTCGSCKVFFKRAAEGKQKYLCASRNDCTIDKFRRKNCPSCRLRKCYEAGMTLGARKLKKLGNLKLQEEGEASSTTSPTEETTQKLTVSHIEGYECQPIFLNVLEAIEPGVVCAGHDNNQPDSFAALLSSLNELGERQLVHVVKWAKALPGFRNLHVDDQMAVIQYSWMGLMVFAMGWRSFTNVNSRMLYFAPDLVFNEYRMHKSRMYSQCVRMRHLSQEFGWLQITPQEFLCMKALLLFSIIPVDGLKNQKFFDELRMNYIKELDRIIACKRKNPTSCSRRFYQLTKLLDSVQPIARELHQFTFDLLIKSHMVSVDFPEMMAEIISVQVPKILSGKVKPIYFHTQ

Androgen receptor [5] = molecular target: T3, Androgen receptor; experiment: Binding affinity to androgen receptor
Progesterone receptor [6] = molecular target: T1, Progesterone receptor; experiment: Agonist activity at progesterone receptor in human T47D cell after 24 hrs by alkaline phosphatase assay; type: functional, cell-based
Summary of the method: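 T47D cells seeded and left to attach overnight, then treated with compound and incubated overnight. Next day pNPP-SPAP substrate added, 2 h in the dark, absorbance read at 405 nm. Potency as pEC50, efficacy as % of P4 response; means of ≥2 determinations.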

Mus musculus = experiment: Blood clearance in mouse at 0.5 mg/kg, iv and 1 mg/kg, po; type: ADME, organism-based; details: in vivo
Summary of the method: (§1)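 In vivo mouse pharmacokinetics with dosing at 0.5 mg/kg intravenously and 1.0 mg/kg orally. Blood clearance, half-life, steady-state volume of distribution and oral bioavailability were derived from these studies.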

Cytochrome P450 2D6 = Cytochrome P450 2D6 (Homo sapiens, UniProt P10635); experiment: Inhibition of CYP2D6; type: ADME
Cytochrome P450 3A4 = Cytochrome P450 3A4 (Homo sapiens, UniProt P08684); experiment: Inhibition of CYP3A4; type: ADME
Cytochrome P450 2C19 = Cytochrome P450 2C19 (Homo sapiens, UniProt P33261); experiment: Inhibition of CYP2C19; type: ADME
Cytochrome P450 2C9 = Cytochrome P450 2C9 (Homo sapiens, UniProt P11712); experiment: Inhibition of CYP2C9; type: ADME
Liver microsomes = experiment: Intrinsic clearance in human liver microsomes; type: ADME, Microsome
Summary of the method: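 Metabolic stability in human liver microsomes; intrinsic clearance expressed as mL/min[…].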

Cytochrome P450 1A2 = molecular target: T4, Cytochrome P450 1A2 (Homo sapiens, UniProt P05177); experiment: Inhibition of CYP1A2; type: ADME
T4 sequence (P05177 whole entry): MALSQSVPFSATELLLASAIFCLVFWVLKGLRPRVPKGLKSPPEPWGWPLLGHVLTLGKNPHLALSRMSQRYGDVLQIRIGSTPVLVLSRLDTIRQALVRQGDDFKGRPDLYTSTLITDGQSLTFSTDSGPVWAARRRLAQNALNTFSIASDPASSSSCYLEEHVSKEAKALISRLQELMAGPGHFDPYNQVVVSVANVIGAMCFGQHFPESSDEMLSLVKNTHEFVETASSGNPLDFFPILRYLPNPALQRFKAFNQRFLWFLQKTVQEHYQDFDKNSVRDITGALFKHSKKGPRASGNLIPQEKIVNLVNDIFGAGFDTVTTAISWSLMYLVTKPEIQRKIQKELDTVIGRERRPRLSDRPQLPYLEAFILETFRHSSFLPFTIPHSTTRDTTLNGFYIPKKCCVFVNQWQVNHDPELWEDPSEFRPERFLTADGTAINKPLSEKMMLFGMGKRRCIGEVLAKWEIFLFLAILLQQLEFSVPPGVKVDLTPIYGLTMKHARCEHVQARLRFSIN

[7] = molecular target: Voltage-gated inwardly rectifying potassium channel KCNH2 (Homo sapiens, UniProt Q12809); experiment: Binding affinity to human ERG channel
[8] = Volume of distribution at steady state in mouse at 0.5 mg/kg, iv and 1 mg/kg, po; type: ADME, organism-based; details: in vivo, read-out: Vdss; summary of the method: as §1
[9] = Half life in mouse at 0.5 mg/kg, iv and 1 mg/kg, po; type: ADME, organism-based; details: in vivo; summary of the method: as §1
[10] = Oral bioavailability in mouse at 1 mg/kg; type: ADME, organism-based; details: in vivo; summary of the method: as §1

Chain of Voltage-gated inwardly rectifying potassium channel KCNH2 (Q12809 whole entry): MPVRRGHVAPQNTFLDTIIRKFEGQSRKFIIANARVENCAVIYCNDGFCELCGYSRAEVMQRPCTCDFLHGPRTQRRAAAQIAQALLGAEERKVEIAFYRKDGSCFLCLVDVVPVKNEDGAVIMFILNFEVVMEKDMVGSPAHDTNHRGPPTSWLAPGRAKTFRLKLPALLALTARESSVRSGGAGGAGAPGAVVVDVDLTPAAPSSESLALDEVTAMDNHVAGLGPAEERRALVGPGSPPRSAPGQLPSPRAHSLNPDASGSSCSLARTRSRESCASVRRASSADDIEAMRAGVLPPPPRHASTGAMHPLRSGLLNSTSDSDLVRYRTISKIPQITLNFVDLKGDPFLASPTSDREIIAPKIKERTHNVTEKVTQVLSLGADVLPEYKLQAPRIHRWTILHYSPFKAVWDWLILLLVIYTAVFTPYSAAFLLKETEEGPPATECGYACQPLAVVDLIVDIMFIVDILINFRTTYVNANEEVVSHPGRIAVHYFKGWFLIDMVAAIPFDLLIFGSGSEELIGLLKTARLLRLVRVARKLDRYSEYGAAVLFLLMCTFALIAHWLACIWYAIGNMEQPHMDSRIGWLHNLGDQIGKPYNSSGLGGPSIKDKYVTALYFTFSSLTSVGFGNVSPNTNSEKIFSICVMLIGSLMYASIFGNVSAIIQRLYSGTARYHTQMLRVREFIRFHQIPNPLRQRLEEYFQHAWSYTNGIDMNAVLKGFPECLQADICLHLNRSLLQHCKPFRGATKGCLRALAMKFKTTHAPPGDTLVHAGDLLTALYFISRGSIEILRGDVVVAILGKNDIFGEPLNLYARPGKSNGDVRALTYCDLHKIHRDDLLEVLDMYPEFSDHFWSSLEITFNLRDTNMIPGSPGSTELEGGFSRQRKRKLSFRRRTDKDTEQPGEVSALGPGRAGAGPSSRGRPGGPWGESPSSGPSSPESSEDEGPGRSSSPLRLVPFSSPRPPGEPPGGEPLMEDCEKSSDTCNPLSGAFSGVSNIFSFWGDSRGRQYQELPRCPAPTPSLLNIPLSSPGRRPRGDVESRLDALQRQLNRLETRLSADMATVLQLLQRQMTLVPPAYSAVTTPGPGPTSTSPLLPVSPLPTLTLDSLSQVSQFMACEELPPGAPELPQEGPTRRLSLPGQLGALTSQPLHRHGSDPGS
Chain of Cytochrome P450 2C9 (P11712 whole entry): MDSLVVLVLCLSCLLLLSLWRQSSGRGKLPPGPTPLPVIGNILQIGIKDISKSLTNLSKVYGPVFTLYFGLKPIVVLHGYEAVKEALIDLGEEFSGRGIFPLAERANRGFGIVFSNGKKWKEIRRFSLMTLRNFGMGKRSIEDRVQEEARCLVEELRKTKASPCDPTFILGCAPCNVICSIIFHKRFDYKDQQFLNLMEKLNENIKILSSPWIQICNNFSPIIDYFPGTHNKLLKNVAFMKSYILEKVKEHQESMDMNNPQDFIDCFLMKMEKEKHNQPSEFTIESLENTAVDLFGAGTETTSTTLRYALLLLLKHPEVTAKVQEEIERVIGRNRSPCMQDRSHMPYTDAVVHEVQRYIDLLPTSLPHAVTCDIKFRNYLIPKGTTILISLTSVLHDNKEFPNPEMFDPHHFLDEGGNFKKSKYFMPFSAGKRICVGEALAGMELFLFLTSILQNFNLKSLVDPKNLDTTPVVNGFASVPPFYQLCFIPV
Chain of Cytochrome P450 3A4 (P08684 whole entry): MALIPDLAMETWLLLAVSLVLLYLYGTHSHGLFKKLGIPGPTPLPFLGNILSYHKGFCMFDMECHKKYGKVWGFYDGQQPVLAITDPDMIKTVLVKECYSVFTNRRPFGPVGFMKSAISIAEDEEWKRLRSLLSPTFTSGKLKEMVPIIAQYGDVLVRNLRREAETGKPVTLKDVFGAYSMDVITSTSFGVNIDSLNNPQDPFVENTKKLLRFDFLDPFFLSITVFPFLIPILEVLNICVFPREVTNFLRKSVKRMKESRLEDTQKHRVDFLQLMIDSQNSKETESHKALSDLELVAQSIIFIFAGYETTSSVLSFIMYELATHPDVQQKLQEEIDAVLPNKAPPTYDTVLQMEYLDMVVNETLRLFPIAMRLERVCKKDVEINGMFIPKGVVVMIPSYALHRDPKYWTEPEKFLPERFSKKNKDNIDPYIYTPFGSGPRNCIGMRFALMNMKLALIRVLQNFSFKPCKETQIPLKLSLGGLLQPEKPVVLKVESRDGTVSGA
Chain of Cytochrome P450 2C19 (P33261 whole entry): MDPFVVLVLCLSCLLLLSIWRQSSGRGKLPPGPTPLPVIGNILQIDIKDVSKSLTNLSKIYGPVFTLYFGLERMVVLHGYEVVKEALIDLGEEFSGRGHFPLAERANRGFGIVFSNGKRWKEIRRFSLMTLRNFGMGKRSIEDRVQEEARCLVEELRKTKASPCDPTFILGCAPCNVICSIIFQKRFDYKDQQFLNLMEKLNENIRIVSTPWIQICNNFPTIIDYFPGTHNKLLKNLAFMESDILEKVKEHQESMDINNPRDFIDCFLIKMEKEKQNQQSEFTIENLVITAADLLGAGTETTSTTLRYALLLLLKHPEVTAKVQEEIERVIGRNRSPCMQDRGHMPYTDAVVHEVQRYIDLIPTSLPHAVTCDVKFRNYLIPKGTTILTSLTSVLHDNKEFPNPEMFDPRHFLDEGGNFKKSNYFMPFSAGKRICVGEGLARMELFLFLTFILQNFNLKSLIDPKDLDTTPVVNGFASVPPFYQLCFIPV
Chain of Cytochrome P450 2D6 (P10635 whole entry): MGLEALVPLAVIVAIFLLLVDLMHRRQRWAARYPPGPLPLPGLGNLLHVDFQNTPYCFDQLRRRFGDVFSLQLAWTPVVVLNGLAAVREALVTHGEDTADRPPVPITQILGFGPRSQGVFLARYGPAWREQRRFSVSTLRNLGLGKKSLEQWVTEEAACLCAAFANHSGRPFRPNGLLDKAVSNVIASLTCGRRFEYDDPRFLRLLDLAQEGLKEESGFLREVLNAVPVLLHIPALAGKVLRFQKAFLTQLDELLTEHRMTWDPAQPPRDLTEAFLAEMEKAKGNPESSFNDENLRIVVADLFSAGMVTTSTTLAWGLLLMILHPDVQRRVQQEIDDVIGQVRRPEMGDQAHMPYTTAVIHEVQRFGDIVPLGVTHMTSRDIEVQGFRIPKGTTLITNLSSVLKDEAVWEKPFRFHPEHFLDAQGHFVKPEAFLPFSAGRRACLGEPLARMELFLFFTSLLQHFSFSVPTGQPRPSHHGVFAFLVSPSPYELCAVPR

| SMILES | EC50 (Progesterone receptor [1]) [nM] | Activity [2] [%] | IC50 (Progesterone receptor [3]) [nM] | pEC50 (Progesterone receptor [6]) | pIC50 (Androgen receptor [5]) | further results |
| --- | --- | --- | --- | --- | --- | --- |
| Cc1c(C#N)c(Cl)nc2c3c(sc12)NC(=O)CC3c1ccccc1Cl (stereo not given) | 0.794 | 116 | 50.1 | 8.6 | – | EC50 (Androgen receptor [4]): > 10000 nM; IC50 (Androgen receptor [5]): 2000 nM |
| Cc1c(C#N)c(N)nc2c3c(sc12)NC(=O)CC3c1cc(Cl)ccc1Cl (stereo not given) | > 10000 | – | 1000 | – | > 5 | – |
| Cc1c(C#N)c(N)nc2c3c(sc12)NC(=O)CC3c1c(F)cccc1Cl (stereo not given) | 3980 | 13 | 1260 | 6.1 | > 5 | – |
| Cc1c(C#N)c(N)nc2c3c(sc12)NC(=O)CC3c1ccccc1 (stereo not given) | > 10000 | – | – | – | > 5 | – |
| COc1ccccc1C1CC(=O)Nc2sc3c(C)c(C#N)c(N)nc3c21 (stereo not given) | > 10000 | – | > 10000 | – | – | – |
| Cc1ccccc1C1CC(=O)Nc2sc3c(C)c(C#N)c(N)nc3c21 (stereo not given) | > 10000 | – | 1260 | – | > 5 | – |
| Cc1c(C#N)c(N)nc2c3c(sc12)NC(=O)CC3c1ccccc1Cl (stereo not given) | 631 | 80 | 200 | 7.1 | < 5 | clearance (Mus musculus): 24 mL/min/kg; IC50 (Cytochrome P450 2D6): > 10000 nM; IC50 (Cytochrome P450 3A4): > 10000 nM; IC50 (Cytochrome P450 2C19): > 10000 nM; IC50 (Cytochrome P450 2C9): 1260 nM; CL (Liver microsomes): 19 µL/min/mg; IC50 (Cytochrome P450 1A2): > 10000 nM; Activity [7]: Not Active; Vd [8]: 2.5 L/kg; half-life [9]: 1.1 h; bioavailability [10]: 36% |

The next lines start with results.

| EC50 (Progesterone receptor [1]) [nM] | Activity [2] [%] | IC50 (Progesterone receptor [3]) [nM] | pEC50 (Progesterone receptor [6]) | pIC50 (Androgen receptor [5]) | SMILES | further results |
| --- | --- | --- | --- | --- | --- | --- |
| > 10000 | – | 6310 | – | > 5 | Cc1c(C#N)c(N)nc2c3c(sc12)NC(=O)C[C@H]3c1ccccc1Cl | – |
| > 10000 | – | 794 | – | > 5 | Cc1c(C#N)c(N)nc2c3c(sc12)NC(=O)CC3c1cccc(Cl)c1Cl (stereo not given) | – |
| 3980 | 47 | 631 | 6.4 | – | Cc1c(C#N)c(N)nc2c3c(sc12)NC(=O)CC3c1ccccc1F (stereo not given) | – |
| 200 | 83 | 158 | 7.4 | > 5 | Cc1c(C#N)c(N)nc2c3c(sc12)NC(=O)C[C@@H]3c1ccccc1Cl | – |
| > 10000 | – | 794 | – | > 5 | Cc1c(C#N)c(N)nc2c3c(sc12)NC(=O)CC3c1ccc(Cl)cc1Cl (stereo not given) | – |
| > 10000 | – | > 10000 | – | – | COc1cccc(C2CC(=O)Nc3sc4c(C)c(C#N)c(N)nc4c32)c1 (stereo not given) | – |
| > 10000 | – | > 10000 | – | > 5 | Cc1c(C#N)c(O)nc2c3c(sc12)NC(=O)CC3c1ccccc1Cl (stereo not given) | – |
